The test system of test [1] is A549. Kind of test: Antiproliferative activity against human A549 cells after 72 hrs by fluorometric microculture cytotoxicity assay. The note with it: A549, 72 h.
A further test addresses T1, Dihydrofolate reductase (Bos taurus, UniProt P00376).
T1 sequence (P00376 whole entry): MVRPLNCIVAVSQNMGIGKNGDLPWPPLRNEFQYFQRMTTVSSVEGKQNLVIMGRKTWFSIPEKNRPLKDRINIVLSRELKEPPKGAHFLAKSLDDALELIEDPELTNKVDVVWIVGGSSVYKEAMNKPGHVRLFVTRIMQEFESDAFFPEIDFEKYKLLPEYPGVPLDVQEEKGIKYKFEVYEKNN
Kind of test: Inhibition of bovine liver DHFR using dihydrofolic acid substrate by UV-visible spectrophotometry.

The test system of test [2] is A549. In words: Growth inhibition of human A549 cells assessed as cell growth at 270 nM after 72 hrs by fluorometric microculture cytotoxicity assay in presence of 100 uM hypoxanthine relative to untreated control. It counts as functional. Further details: scale not given: the % may be the effect or the level left. The essentials: (§1)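 A549 cells were seeded and incubated 24 h, then medium was swapped for medium holding a fixed compound concentration alone, or with 20 µM thymidine, 100 µM hypoxanthine, or both. Twelve wells were used per solution, with solvent-matched controls. After 72 h, cells were PBS-washed, given FDA 2 µg/mL for 45 min at 37 °C, and fluorescence read at ex 485/em 535 nm. Growth is relative to control, as mean (SEM), n = 3.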

The subject of test [3] is A549. In words: Growth inhibition of human A549 cells assessed as cell growth at 270 nM after 72 hrs by fluorometric microculture cytotoxicity assay in presence of 20 uM thymidine relative to untreated control. Further details: scale not given: the % may be the effect or the level left. The test is classed as functional. The essentials: as §1
Test [4] deals with A549. In words: Growth inhibition of human A549 cells assessed as cell growth at 270 nM after 72 hrs by fluorometric microculture cytotoxicity assay in presence of 100 uM hypoxanthine and 20 uM thymidine relative to untreated control. The test is classed as functional. Further details: scale not given: the % may be the effect or the level left. The procedure, abridged: as §1

Test [5] has as its system A549. In words: Growth inhibition of human A549 cells assessed as cell growth at 270 nM after 72 hrs by fluorometric microculture cytotoxicity assay relative to untreated control. The test is classed as functional. The note with it: A549, 72 h, read-out: Activity. The essentials:
as §1

In test [6] the test system is A549. In words: Growth inhibition of human A549 cells assessed as cell growth at 370 nM after 72 hrs by fluorometric microculture cytotoxicity assay in presence of 100 uM hypoxanthine relative to untreated control. Further details: scale not given: the % may be the effect or the level left. It counts as functional. The essentials:
as §1

Test [7] deals with A549. In words: Growth inhibition of human A549 cells assessed as cell growth at 370 nM after 72 hrs by fluorometric microculture cytotoxicity assay in presence of 20 uM thymidine relative to untreated control. Also on record: scale not given: the % may be the effect or the level left. The test is classed as functional. The essentials: as §1
The test system of test [8] is A549. Kind of test: Growth inhibition of human A549 cells assessed as cell growth at 370 nM after 72 hrs by fluorometric microculture cytotoxicity assay in presence of 100 uM hypoxanthine and 20 uM thymidine relative to untreated control. It counts as functional. Also on record: scale not given: the % may be the effect or the level left. The procedure, abridged:
as §1

Test [9] deals with A549. Kind of test: Growth inhibition of human A549 cells assessed as cell growth at 370 nM after 72 hrs by fluorometric microculture cytotoxicity assay relative to untreated control. The note with it: A549, 72 h, read-out: Activity. It counts as functional. The procedure, abridged:
as §1

Test [10] deals with A549. In words: Growth inhibition of human A549 cells assessed as cell growth at 6.4 uM after 72 hrs by fluorometric microculture cytotoxicity assay in presence of 100 uM hypoxanthine relative to untreated control. It counts as functional. Also on record: scale not given: the % may be the effect or the level left. The essentials: as §1
Test [11] relates to A549. Kind of test: Growth inhibition of human A549 cells assessed as cell growth at 6.4 uM after 72 hrs by fluorometric microculture cytotoxicity assay in presence of 20 uM thymidine relative to untreated control. It counts as functional. Also on record: scale not given: the % may be the effect or the level left. The essentials:
as §1

Test [12] has as its system A549. Kind of test: Growth inhibition of human A549 cells assessed as cell growth at 6.4 uM after 72 hrs by fluorometric microculture cytotoxicity assay in presence of 100 uM hypoxanthine and 20 uM thymidine relative to untreated control. The test is classed as functional. Also on record: scale not given: the % may be the effect or the level left. The essentials: as §1

Test [13] deals with A549. In words: Growth inhibition of human A549 cells assessed as cell growth at 6.4 uM after 72 hrs by fluorometric microculture cytotoxicity assay relative to untreated control. The test is classed as functional. The following applies: A549, 72 h, read-out: Activity. The essentials:
as §1

`NC1=NC2(CCCC2)N(OCCCOc2ccccc2)C(N)=N1`: in the test with A549 [1], the IC50 was 40.2 nM.
As to `NC1=NC2(CCCC2)N(OCCCOc2ccc(F)cc2)C(N)=N1`, the values for the concentration for half-maximal inhibition (IC50) on Dihydrofolate reductase and in the test on A549 [1] were 10.1 nM and 58.8 nM, respectively.
`Cl.NC1=NC2(CCCC2)N(OCCCOc2ccc(Cl)cc2)C(N)=N1`: the concentration for half-maximal inhibition (IC50) against Dihydrofolate reductase is 7.2 nM; in the test on A549 [1], 27.1 nM. For the same compound, the Activity is given as 14.3% in the test with A549 [2], 68% in the test with A549 [3] and 90% with A549 [4]. In addition, the growth at 0.27 µM in the test on A549 [5] was 15.2%.
With `NC1=NC2(CCCC2)N(OCCCOc2ccc([N+](=O)[O-])cc2)C(N)=N1`, the results for the concentration for half-maximal inhibition (IC50) against Dihydrofolate reductase and with A549 [1] were 8.4 nM and 65.8 nM, respectively.
For `Cc1ccc(OCCCON2C(N)=NC(N)=NC23CCCC3)cc1` the same measures were 9.5 nM and 48.1 nM.
Regarding `CC(C)(C)c1ccc(OCCCON2C(N)=NC(N)=NC23CCCC3)cc1`, the figures for the 50% inhibitory concentration (IC50) on Dihydrofolate reductase and in the test on A549 [1] were 17 nM and 160 nM, respectively.
The corresponding values for `COc1ccc(OCCCON2C(N)=NC(N)=NC23CCCC3)cc1` are 11.2 nM and 59.1 nM.
The corresponding values for `N#Cc1ccc(OCCCON2C(N)=NC(N)=NC23CCCC3)cc1` are 7.6 nM and 60.7 nM.
Turning to `CC(=O)c1ccc(OCCCON2C(N)=NC(N)=NC23CCCC3)cc1`, the IC50 on Dihydrofolate reductase was determined as 9.2 nM; in the test on A549 [1] it was 59.8 nM.
With `NC1=NC2(CCCCC2)N(OCCCOc2ccccc2)C(N)=N1`, in the test on A549 [1], the midpoint of inhibition, the IC50, lay at 69.7 nM.
For `NC1=NC2(CCCCC2)N(OCCCOc2ccc(F)cc2)C(N)=N1`, the figures for the IC50 against Dihydrofolate reductase and in the test with A549 [1] were 15.4 nM and 59.2 nM, respectively.
In the case of `NC1=NC2(CCCCC2)N(OCCCOc2ccc(Cl)cc2)C(N)=N1`, the IC50 was determined as 13.8 nM against Dihydrofolate reductase and 49.6 nM in the test on A549 [1].
For `NC1=NC2(CCCCC2)N(OCCCOc2ccc([N+](=O)[O-])cc2)C(N)=N1` the same measures were 14.7 nM and 329 nM.
In the case of `Cc1ccc(OCCCON2C(N)=NC(N)=NC23CCCCC3)cc1`, the half-inhibitory concentration (IC50) at Dihydrofolate reductase was determined as 17.5 nM; in the test with A549 [1] it was 83.3 nM.
The corresponding values for `CC(C)(C)c1ccc(OCCCON2C(N)=NC(N)=NC23CCCCC3)cc1` are 21.5 nM and 496 nM.
For `COc1ccc(OCCCON2C(N)=NC(N)=NC23CCCCC3)cc1` the same measures were 6.1 nM and 51.6 nM.
For `N#Cc1ccc(OCCCON2C(N)=NC(N)=NC23CCCCC3)cc1` the same measures were 9.7 nM and 116 nM.
With `CC(=O)c1ccc(OCCCON2C(N)=NC(N)=NC23CCCCC3)cc1`, the IC50 against Dihydrofolate reductase came out at 13.3 nM; with A549 [1], 145 nM.
For `NC1=NC2(CCCCC2)N(OCCCOc2ccc(S(N)(=O)=O)cc2)C(N)=N1` the same measures were 5.6 nM and 166 nM.
Turning to `CN(Cc1cnc2nc(N)nc(N)c2n1)c1ccc(C(=O)N[C@@H](CCC(=O)O)C(=O)O)cc1` [METHOTREXATE], the Activity is 16% in the test on A549 [6], 77.3% in the test on A549 [7] and 96.6% with A549 [8]. For the same compound, the growth at 0.37 µM in the test on A549 [9] amounted to 14.3%. Half-maximal inhibition with A549 [1] (IC50) required 37.4 nM.
As to `Nc1nc2[nH]cc(CCc3ccc(C(=O)N[C@@H](CCC(=O)O)C(=O)O)cc3)c2c(=O)[nH]1` [PEMETREXED], the Activity is 12.6% in the test with A549 [10], 84.5% in the test with A549 [11] and 99.3% with A549 [12]. Moreover, the growth at 6.4 µM in the test with A549 [13] stood at 11.7%.

By IC50 is commonly meant the concentration needed to halve the response being measured.

These data come from ChEMBL document CHEMBL1799979, “Antifolate and antiproliferative activity of 6,8,10-triazaspiro[4.5]deca-6,8-dienes and 1,3,5-triazaspiro[5.5]undeca-1,3-dienes” (Bioorg Med Chem, 2010).
